Test results reported in ChEMBL document CHEMBL1126837, “Inhibitors of acyl-CoA:cholesterol acyltransferase. 5. Identification and structure-activity relationships of novel beta-ketoamides as hypocholesterolemic agents” (J Med Chem, 1993).

How the values were obtained:
Rattus norvegicus [1] = assay: Tested for percentage change in total cholesterol in cholic acid (0.5%)-cholesterol (1.5%) -peanut oil (5.5%)-fed rats at 30 mg/kg; type: functional
Outline: (§1)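 Male Sprague-Dawley rats (200-225 g) got a single oral gavage at 4 p.m. The compound was suspended in 1.5% carboxymethylcellulose/0.2% Tween-20 in water; controls got vehicle. Rats then fed ad libitum overnight on chow with 5.5% peanut oil, 1.5% cholesterol and 0.5% cholic acid. Blood was taken by cardiac puncture under ether at 8 a.m. Serum total cholesterol is given as % change versus vehicle controls (unpaired two-tailed t-test, p<0.05).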

O-acyltransferase = O-acyltransferase (Oryctolagus cuniculus, UniProt G1SFD9); assay: In vitro inhibition of Acyl coenzyme A:cholesterol acyltransferase in intestinal microsomes isolated from cholesterol-fed rabbits; type: functional, Intestine
Outline: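 Intestinal microsomes from cholesterol-fed rabbits were incubated with the compound and [1-14C]oleoyl-CoA as substrate. IC50 is the micromolar concentration giving 50% inhibition of enzyme activity. Each determination was done in triplicate.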

Rattus norvegicus [2] = assay: Tested for percentage change in total cholesterol in cholic acid (0.5%)-cholesterol (1.5%) -peanut oil (5.5%)-fed rats at 3 mg/kg; type: functional; outline: as §1

Sequence of O-acyltransferase (G1SFD9 1-524): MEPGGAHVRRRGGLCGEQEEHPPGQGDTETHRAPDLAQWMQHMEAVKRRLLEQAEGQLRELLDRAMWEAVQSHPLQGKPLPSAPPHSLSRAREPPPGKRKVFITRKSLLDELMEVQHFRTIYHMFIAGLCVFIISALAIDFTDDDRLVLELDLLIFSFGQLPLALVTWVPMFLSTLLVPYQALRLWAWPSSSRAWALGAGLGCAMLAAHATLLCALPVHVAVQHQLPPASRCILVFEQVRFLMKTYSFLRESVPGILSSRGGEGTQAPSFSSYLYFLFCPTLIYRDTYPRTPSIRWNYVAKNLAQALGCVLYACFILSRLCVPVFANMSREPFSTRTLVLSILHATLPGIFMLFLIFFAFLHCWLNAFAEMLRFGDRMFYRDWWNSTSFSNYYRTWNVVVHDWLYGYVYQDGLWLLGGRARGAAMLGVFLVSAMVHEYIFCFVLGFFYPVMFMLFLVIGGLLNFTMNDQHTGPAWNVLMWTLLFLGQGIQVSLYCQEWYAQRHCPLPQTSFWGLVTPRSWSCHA

Compound | IC50 (O-acyltransferase) [nM] | Change (Rattus norvegicus [1]) [%] | Change (Rattus norvegicus [2]) [%]
CC(C)c1cccc(C(C)C)c1NC(=O)CC(=O)CCCCCCCCCCO | 230 | -29 | -2
CC(C)c1cccc(C(C)C)c1NC(=O)CC(=O)CCCCCCCCCCOC1CCCCO1 (stereo unspecified) | 57 | -67 | -17
CCCCCCCCCCCC(=O)C(C)(C)C(=O)N(C)c1c(OC)cc(OC)cc1OC | – | -40 | –
CCCCCCCCCCCC(=O)C(C)(C)C(=O)N(C)c1c(C(C)C)cccc1C(C)C | 1000 | -60 | 0
CCCCCCCCCCC(=O)CC(=O)Nc1c(C(C)C)cccc1C(C)C | 60 | -30 | –
CCCCCCC1CCC(C(=O)Nc2c(C(C)C)cccc2C(C)C)C(=O)O1 (stereo unspecified) | – | -43 | –
CCCCCCCCCCCCCCC(=O)CC(=O)Nc1c(C(C)C)cccc1C(C)C | 24 | -57 | -34
CCCCCCCCCCCC(=O)C(C)(C)C(=O)Nc1c(OC)cc(OC)cc1OC | 370 | -44 | 0
CC(C)c1cccc(C(C)C)c1NC(=O)CC(=O)C(c1ccccc1)c1ccccc1 | 35 | -65 | -21
CC(C)c1cccc(C(C)C)c1NC(=O)C/C(CC(c1ccccc1)c1ccccc1)=N\O | 210 | -1 | 0
CC(C)c1cccc(C(C)C)c1NC(=O)CC(=O)c1ccccc1 | 810 | -4 | 0
CCCCCCCCCCCCC1CC(C(=O)Nc2c(C(C)C)cccc2C(C)C)C(=O)N1 (stereo unspecified) | 53 | -20 | –
CCCCCCCCCCCCC(=O)CC(=O)Nc1c(C(C)C)cccc1C(C)C | 11 | -56 | -31
CCCCCCCC1CC(C(=O)Nc2c(C(C)C)cccc2C(C)C)C(=O)O1 (stereo unspecified) | – | -26 | –

Second part, led by results:

IC50 (O-acyltransferase) [nM] | Compound | Change (Rattus norvegicus [1]) [%] | Change (Rattus norvegicus [2]) [%]
69 | CCCCCCCCCCCC(=O)CC(=O)Nc1c(C(C)C)cccc1C(C)C | -43 | -25
44 | CC(C)c1cccc(C(C)C)c1NC(=O)CC(=O)CC(c1ccccc1)c1ccccc1 | -43 | -23
11 | CC(C)c1cccc(C(C)C)c1NC(=O)CC(=O)C1(c2ccccc2)CCCC1 | -37 | –
150 | CCCCCCCCCCCC(=O)CC(=O)Nc1c(OC)cc(OC)cc1OC | -31 | –
97 | CCCCCCCCCC(=O)CC(=O)Nc1c(C(C)C)cccc1C(C)C | -54 | -5
6 | CCCCCCCCCCCCCC(=O)CC(=O)Nc1c(C(C)C)cccc1C(C)C | -66 | -38
340 | CCCCCCCC1CCC(C(=O)Nc2c(C(C)C)cccc2C(C)C)C(=O)O1 (stereo unspecified) | -11 | –
3500 | CC(C)c1cccc(C(C)C)c1NC(=O)CC(O)CC(c1ccccc1)c1ccccc1 (stereo unspecified) | -10 | –
22 | CCCCCCCCCCCCC1CCCC(C(=O)Nc2c(C(C)C)cccc2C(C)C)C(=O)N1 (stereo unspecified) | -47 | –
